ChEMBL document CHEMBL4346686, “Discovery and biological evaluation of novel androgen receptor antagonist for castration-resistant prostate cancer” (Eur J Med Chem, 2019)
pIC50: −log10 of the molar value. Active and inactive are the calls of the source. The rule behind the calls is not given here.

Legend:
[1] = Antiproliferative activity against human LNCaP-AR cells assessed as reduction in cell viability incubated for 6 days by CCK8 assay; assay type: functional, cell-based; conditions: 144 h
Summary of the method: (§1)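 Cells seeded (2×10^4 per well for VCaP, 1–3×10^3 for the others) and compound added after 24 h as a 9-point, 3-fold serial dilution. Exposure 6 days, then CCK-8 for 1–4 h and absorbance at 450 nm. IC50 from curve fit, mean of at least two independent experiments run in duplicate.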

VCaP = test: Antiproliferative activity against human VCaP cells assessed as reduction in cell viability incubated for 6 days by CCK8 assay; assay type: functional, cell-based; conditions: 144 h; summary of the method: as §1
CWR22R = test: Antiproliferative activity against human 22Rv1 cells assessed as reduction in cell viability incubated for 6 days by CCK8 assay; assay type: functional, cell-based; conditions: 22Rv1, 144 h; summary of the method: as §1
L02 = test: Antiproliferative activity against human L02 cells assessed as reduction in cell viability incubated for 6 days by CCK8 assay; assay type: cell-based; conditions: L02, 144 h; summary of the method: as §1
PC-3 = test: Antiproliferative activity against human PC3 cells assessed as reduction in cell viability incubated for 6 days by CCK8 assay; assay type: functional, cell-based; conditions: PC-3, 144 h; summary of the method: as §1
[2] = target: T1, Androgen receptor (Homo sapiens) (UniProt P10275); test: Antagonist activity at androgen receptor in human VCaP cells assessed as inhibition of R1881-induced PSA mRNA expression at 5 uM after 24 hrs by qRT-PCR analysis; assay type: cell-based
T1 sequence (whole entry): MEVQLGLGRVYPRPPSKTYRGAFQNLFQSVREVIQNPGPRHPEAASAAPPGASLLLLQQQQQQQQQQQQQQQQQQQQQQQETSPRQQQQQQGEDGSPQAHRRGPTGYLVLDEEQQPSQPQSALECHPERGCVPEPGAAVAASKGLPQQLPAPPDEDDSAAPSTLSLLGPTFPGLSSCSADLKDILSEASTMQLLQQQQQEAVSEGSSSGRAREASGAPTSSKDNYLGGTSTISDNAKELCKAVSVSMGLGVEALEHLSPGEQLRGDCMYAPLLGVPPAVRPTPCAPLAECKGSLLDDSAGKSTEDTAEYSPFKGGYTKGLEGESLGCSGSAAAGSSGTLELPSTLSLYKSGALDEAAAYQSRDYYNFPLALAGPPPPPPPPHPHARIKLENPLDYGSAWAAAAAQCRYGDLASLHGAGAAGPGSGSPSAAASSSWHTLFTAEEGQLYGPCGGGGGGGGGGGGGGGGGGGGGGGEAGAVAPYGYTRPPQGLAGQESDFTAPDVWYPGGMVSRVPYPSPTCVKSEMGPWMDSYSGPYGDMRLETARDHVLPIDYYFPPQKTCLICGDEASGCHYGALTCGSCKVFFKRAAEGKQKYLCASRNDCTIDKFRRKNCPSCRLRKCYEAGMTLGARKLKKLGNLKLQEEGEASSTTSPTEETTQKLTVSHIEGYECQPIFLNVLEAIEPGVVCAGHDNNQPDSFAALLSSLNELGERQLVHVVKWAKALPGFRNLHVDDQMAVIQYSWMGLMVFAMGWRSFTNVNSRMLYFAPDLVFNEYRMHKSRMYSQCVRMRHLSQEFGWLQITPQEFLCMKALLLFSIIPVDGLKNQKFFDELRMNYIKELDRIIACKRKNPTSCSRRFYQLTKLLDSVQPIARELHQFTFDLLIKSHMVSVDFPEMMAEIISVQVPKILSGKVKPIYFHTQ
Summary of the method: (§2)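 VCaP cells kept 48 h in DMEM with 5% charcoal-stripped FBS, then treated 24 h with compound plus 0.2 nM R1881. RNA extracted with TRIzol, reverse-transcribed, and PSA or FKBP5 mRNA quantified by qRT-PCR normalized to GAPDH. Expressed relative to DMSO-treated samples; mean ± SD, n = 3, two-tailed t-test.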

[3] = target: T1, Androgen receptor (Homo sapiens); test: Antagonist activity at androgen receptor in human VCaP cells assessed as inhibition of R1881-induced FKBP5 mRNA expression at 5 uM after 24 hrs by qRT-PCR analysis; assay type: cell-based; summary of the method: as §2
[4] = target: T2, Steroid 17-alpha-hydroxylase/17,20 lyase (Homo sapiens, UniProt P05093); test: Inhibition of C-myc/DDK tagged human CYP17A1 expressed in HEK293T cells assessed as reduction in formation of 17-OHP at 10 uM incubated for 30 mins by LC-MS/MS analysis; assay type: cell-based; conditions: 0.5 h
T2 sequence (P05093 whole entry): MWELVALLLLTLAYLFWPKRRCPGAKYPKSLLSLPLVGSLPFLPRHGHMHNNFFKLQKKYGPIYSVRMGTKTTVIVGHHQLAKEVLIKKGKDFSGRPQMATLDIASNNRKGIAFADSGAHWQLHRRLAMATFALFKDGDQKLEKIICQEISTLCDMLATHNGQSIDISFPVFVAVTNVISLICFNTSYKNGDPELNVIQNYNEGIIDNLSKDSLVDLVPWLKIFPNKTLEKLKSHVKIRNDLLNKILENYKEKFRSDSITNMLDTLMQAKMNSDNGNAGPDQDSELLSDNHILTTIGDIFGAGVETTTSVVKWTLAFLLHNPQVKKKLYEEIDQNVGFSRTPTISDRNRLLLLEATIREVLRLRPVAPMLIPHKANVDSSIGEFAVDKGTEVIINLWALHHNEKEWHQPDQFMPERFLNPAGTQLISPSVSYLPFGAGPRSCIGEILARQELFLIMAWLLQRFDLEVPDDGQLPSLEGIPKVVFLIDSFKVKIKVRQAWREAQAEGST
Summary of the method: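 CYP17A1 activity measured as 17α-hydroxyprogesterone formation in 50 mM Tris pH 7.4, 5 mM MgCl2. Incubation 30 min at 37 °C, quenched with 20% trichloroacetic acid; product quantified by LC-MS/MS. Mean ± SD, n = 2.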

| SMILES | pIC50 [1] | pIC50 (VCaP) | pIC50 (CWR22R) | pIC50 (L02) | pIC50 (PC-3) | inhibition [2] | inhibition [3] | inhibition at 10 µM [4] [%] |
| --- | --- | --- | --- | --- | --- | --- | --- | --- |
| CCN(c1ccc(C#N)c(Cl)c1)c1cc(-c2ccccc2)ccc1C | 5.56 | < 4.52 | < 4.52 | < 4.52 | – | – | – | – |
| CCN(c1ccc(C#N)c(Cl)c1)c1cc(-c2cccnc2)ccc1C | 6.48 | 5.90 | 5.70 | 4.90 | 4.96 | Active | Active | – |
| N#Cc1ccc(N2CCc3cc(-c4cccnc4)ccc32)cc1C(F)(F)F | 5.91 | – | – | – | – | – | – | – |
| CCN(c1ccc(C#N)c(Cl)c1)c1cc(-n2ccnc2)ccc1C | 6.49 | < 4.52 | < 4.52 | 4.82 | < 4.52 | – | – | – |
| N#Cc1ccc(N2CCc3cc(-c4cncnc4)ccc3C2)cc1C(F)(F)F | 5.78 | – | – | – | – | – | – | – |
| CCN(c1ccccn1)c1cc(-c2c(C)noc2C)ccc1C | 6.20 | 6.06 | 5.27 | 5.35 | 5.32 | – | – | – |
| N#Cc1ccc(N2CCc3cc(-c4ccncc4)ccc3C2)cc1C(F)(F)F | 6.01 | 5.46 | 5.16 | – | – | – | – | – |
| CCN(c1ccc(C#N)c(C(F)(F)F)c1)c1cc(-n2ccnc2)ccc1C | 6.25 to 6.40 | 4.52 to 5.41 | 4.79 | – | < 4.52 | – | – | – |
| CCN(c1ccc(C#N)c(Cl)c1)c1cc(-c2ccco2)ccc1C | 6.31 | < 4.52 | < 4.52 | – | < 4.52 | – | – | – |
| CCN(c1ccc(C#N)c(Cl)c1)c1cc(-c2cnc3ccccc3c2)ccc1C | 5.70 | 4.60 | – | – | 5.45 | – | – | – |
| N#Cc1ccc(N2CCc3cc(-c4cnc5ccccc5c4)ccc3C2)cc1C(F)(F)F | 6.01 | < 4.52 | 4.59 | – | 4.60 | – | – | – |
| CCN(c1ccncc1)c1cc(-c2c(C)noc2C)ccc1C | 5.54 | 5.70 | – | – | – | – | – | – |
| N#Cc1ccc(N2CCc3cc(-c4cncnc4)ccc32)cc1C(F)(F)F | 4.68 | – | – | – | – | – | – | – |
| CCN(c1cccc(-c2ccccc2)c1)c1ccc(C#N)c(Cl)c1 | 5.89 | – | – | – | – | – | – | – |
| CCN(c1cccc(-n2ccnc2)c1)c1ccc(C#N)c(C(F)(F)F)c1 | 6.24 | < 4.52 | 4.72 | – | < 4.52 | – | – | – |
| N#Cc1ccc(N2CCCc3c(-c4ccncc4)cccc32)cc1C(F)(F)F | 7.15 | < 4.52 | 4.82 | 5.20 | 4.54 | – | – | – |
| CCN(c1ccc(C#N)c(Cl)c1)c1cc(-c2ccnn2C)ccc1C | 6.77 | 5.78 | 5.36 | 5.21 | 5.14 | Active | Active | – |
| CCN(c1ccc(C#N)c(Cl)c1)c1cc(-c2ccncc2)ccc1C | 6.32 | 5.54 | 5.99 | 5.76 | 5.45 | – | – | – |
| C[C@]12CC[C@H](O)CC1=CC[C@@H]1[C@@H]2CC[C@]2(C)C(c3cccnc3)=CC[C@@H]12 [ABIRATERONE] | – | – | – | – | – | – | – | 100 |
| CCN(c1ccc(C#N)c(Cl)c1)c1cc(-n2cnc3ccccc32)ccc1C | 6.41 | 5.07 | 5.52 | – | 5.09 | – | – | – |

| SMILES | pIC50 [1] | pIC50 (VCaP) | pIC50 (CWR22R) | pIC50 (L02) | pIC50 (PC-3) | inhibition [2] | inhibition [3] | inhibition at 10 µM [4] [%] |
| --- | --- | --- | --- | --- | --- | --- | --- | --- |
| CCN(c1ccc(C#N)c(Cl)c1)c1cc(-c2c[nH]nc2C)ccc1C | 6.49 | 5.50 | 5.27 | 5.24 | 5.04 | – | – | – |
| CCN(c1cccc(-c2cncnc2)c1)c1ccc(C#N)c(Cl)c1 | 6.44 | < 4.52 | < 4.52 | – | < 4.52 | – | – | – |
| C[C@]12CC[C@H](O)CC1=CC[C@@H]1[C@@H]2CC[C@]2(C)C(n3cnc4ccccc43)=CC[C@@H]12 [GALETERONE] | – | – | – | – | – | – | – | 50 |
| CCN(c1cccc(-n2ccnc2)c1)c1ccc(C#N)c(Cl)c1 | 6.48 | < 4.52 | < 4.52 | 4.63 | < 4.52 | – | – | – |
| CCN(c1ccc(C#N)c(Cl)c1)c1cc(-c2ccoc2)ccc1C | 6.32 | 5.40 | < 4.52 | – | < 4.52 | – | – | – |
| CCN(c1ccc(C#N)c(Cl)c1)c1cc(-c2cccs2)ccc1C | 6.42 | – | 4.66 | – | < 4.52 | – | – | – |
| CCN(c1ccc(C#N)c(Cl)c1)c1cc(-c2cncnc2)ccc1C | 6.40 | 5.41 | < 4.52 | – | < 4.52 | Active | Active | – |
| Cc1noc(C)c1-c1cccc2c1CCCN2c1ccc(C#N)c(C(F)(F)F)c1 | 5.85 | < 4.52 | – | – | – | – | – | – |
| CCN(c1ccc(C#N)c(Cl)c1)c1cc(-c2ccc(F)nc2)ccc1C | 6.39 | < 4.52 | 4.78 | – | < 4.52 | – | – | – |
| CCN(c1ccc(C#N)c(Cl)c1)c1cc(-c2cn[nH]c2)ccc1C | 6.15 | – | < 4.52 | – | 4.82 | – | – | – |
| Cn1nccc1-c1cccc2c1CCCN2c1ccc(C#N)c(C(F)(F)F)c1 | 6.62 | < 4.52 | 4.98 | – | 5.01 | – | – | – |
| N#Cc1ccc(N2CCCc3c(-c4cccnc4)cccc32)cc1C(F)(F)F | 6.92 | 4.87 | 4.91 | 4.98 | 5.10 | – | – | – |
| Cc1ccc(-c2c(C)noc2C)cc1Nc1ccncc1 | 5.43 | 5.71 | – | – | – | Active | Active | – |
| N#Cc1ccc(N2CCc3cc(-c4cnc5ccccc5c4)ccc32)cc1C(F)(F)F | 4.94 | – | – | – | – | – | – | – |
| CCN(c1ccc(C#N)c(Cl)c1)c1cc(-c2c(C)noc2C)ccc1C | 6.72 | 5.92 | 5.52 | 5.06 | 5.32 | – | – | – |
| Cc1noc(C)c1-c1cccc(Oc2ccc(C#N)c(C(F)(F)F)c2)c1 | 5.78 | – | – | – | – | – | – | – |
| CCN(c1ccc(C#N)c(Cl)c1)c1cc(-n2cccn2)ccc1C | 6.54 | 5.63 | < 4.52 | – | 4.80 | – | – | – |
| N#Cc1ccc(N2CCc3cc(-c4cccnc4)ccc3C2)cc1C(F)(F)F | 6.12 | 5.60 | 5.32 | – | – | – | – | – |
| CCN(c1ccc(C#N)c(Cl)c1)c1cc(C2=CCCCC2)ccc1C | 5.59 | 4.70 | – | – | – | – | – | – |
